# From PubChem
# hIAP activ = human IAP activators, primary screen, biochemical, luminescence, uHTS; activation factor at 10 µM; purified human IAP, CDP-Star luminescence, 30 min; hits give high values; 1 = vehicle-only enzyme, 0 = enzyme-free background; Intestinal-type alkaline phosphatase (Homo sapiens), P09923; 0.16% of 330,000 active;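 active means activation factor of the enzyme at least 2-fold when tested at 20 µM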
# Target sequence (P09923 whole entry, looked up): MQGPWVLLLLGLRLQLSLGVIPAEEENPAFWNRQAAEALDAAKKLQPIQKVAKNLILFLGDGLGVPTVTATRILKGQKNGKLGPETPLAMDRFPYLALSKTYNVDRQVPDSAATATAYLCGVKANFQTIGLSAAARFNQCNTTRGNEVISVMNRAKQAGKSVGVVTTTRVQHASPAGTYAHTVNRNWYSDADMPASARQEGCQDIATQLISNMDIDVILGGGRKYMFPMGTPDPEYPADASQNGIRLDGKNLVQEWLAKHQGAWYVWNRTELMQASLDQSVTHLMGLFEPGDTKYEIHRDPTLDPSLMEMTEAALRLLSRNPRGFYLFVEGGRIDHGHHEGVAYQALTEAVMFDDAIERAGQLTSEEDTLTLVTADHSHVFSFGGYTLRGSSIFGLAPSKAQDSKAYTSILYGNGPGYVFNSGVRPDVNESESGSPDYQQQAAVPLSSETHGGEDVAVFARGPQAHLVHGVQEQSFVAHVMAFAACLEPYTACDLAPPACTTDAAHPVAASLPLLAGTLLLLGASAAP
# mIAP activ = activators of mouse IAP, primary screen, biochemical, luminescence, uHTS | 0.24% of 330,000 active | activation factor at 10 µM | AID 2805, 2010 | intestinal alkaline phosphatase [Mus musculus] | muIAP, CDP-Star luminescence, 30 min; hits give high values; 1 = vehicle-only enzyme signal, 0 = enzyme-free wells;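 active means activation factor of at least 2 at 20 µM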
#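 Assay system: mouse IAP enzyme; reagent: chemiluminescent substrate CDP-Star; dosing: test compounds delivered from DMSO solution; schedule: 30 min at room temperature; measured by: luminescence from enzymatic CDP-Star hydrolysis; controls: DMSO-only wells and no-enzyme negative control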
# mIAP inh = inhibitors of mouse IAP, primary screen, biochemical, luminescence, uHTS | intestinal alkaline phosphatase [Mus musculus] | purified mouse IAP, CDP-Star luminescence, 30 min | inhibition, % at 10 µM | 0.2% of 330,000 active | AID 2806, 2010;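 active means inhibition of at least 40% at 10 µM in the primary screen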;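 further: plate controls were DMSO with enzyme for no effect and no enzyme wells for full effect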
# hIAP block = human IAP inhibitors, primary screen, biochemical, luminescence, uHTS; Intestinal-type alkaline phosphatase (Homo sapiens), P09923; purified IAP, CDP-Star luminescence, 30 min; inhibition, % at 10 µM; 0.12% of 330,000 active;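 active means inhibition reaching a set limit with compound at 10 µM in the primary screen, cut at about 35% in these data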;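 further: plate controls were DMSO wells with enzyme for no effect and no-enzyme buffer wells for full effect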
# bIAP act = bovine intestinal alkaline phosphatase activators, primary screen, biochemical, bovine IAP, CDP-star luminescence; purified bovine IAP, 30 min; hits give high values; fold of DMSO-control signal, blank-subtracted; activation factor at 20 µM; 0.17% of 200,000 active;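 active means activation factor of 2 or more at 20 µM, a signal rise over negative controls twice the positive control's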
# bIAP inhibitor = bovine intestinal alkaline phosphatase inhibitors, primary screen, selectivity assay for TNAP inhibitor project, biochemical, bovine IAP, CDP-star luminescence. alkaline phosphatase, intestinal [Bos taurus]. purified bovine IAP, 30 min. inhibition, % at 20 µM. 190,000 tested, under 10 active. AID 1019, 2008;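 active means over 50% inhibition of intestinal alkaline phosphatase at 20 µM in the single-dose screen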
#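 System: purified bovine intestinal alkaline phosphatase (IAP) enzyme; Input: IAP diluted 1/65,000,000 in the well; Measured by: CDP-star luminescence signal; Compound dosing: 20 µM single dose; Incubation: 30 min reaction at room temperature.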
# hIAP act conf = human IAP activators, confirmation, biochemical, luminescence, single concentration, uHTS hits | 10% of 880 active | activation (%Activity, negative = activation), % at 8.3 µM | purified IAP, CDP-Star luminescence, 30 min; hits give low values | shares compounds with hIAP activ;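 active means at least twofold enzyme activation in any of six single-dose repeats, which the averaged readout prints as negative percent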
# An asterisk follows results filed as active; · = no result given; + = active, no number. In the library only some 0.79% were active in any assay of this set; here they are far more common.
SMILES,hIAP activ,mIAP activ,mIAP inh,hIAP block,bIAP act,bIAP inhibitor,hIAP act conf
CCc1ccc(OCC(=O)Nc2ncn[nH]2)cc1,2.1*,1,-2,-106,1.8,-75,1
Cc1ccc(S(=O)(=O)N(CC(=O)Nc2ccc(C)cc2C)C(=O)N2CCN(C)CC2)cc1,0.64,0.96,4,36*,·,·,-55*
CNC(=O)CSc1nc2nn(-c3ccccc3)c(=O)c-2c2n1CCCCC2,1,1,-5,-1,1,5,·
Oc1cccc(/C=N/N=C/c2cccc(O)c2O)c1O,2*,0.64,36,-101,·,·,-57
Cc1cccc(NC(=S)NC(=O)/C=C/c2ccco2)c1,1.2,0.83,17,-21,1,-2,·
Cc1cccc(C(=O)NNC(=O)CCCCC(=O)NNC(=O)c2cccc(C)c2)c1,2.4*,1.1,-7,-144,·,·,-4
Nc1nc(-c2ccccc2)c(N=Nc2cccc3ccccc23)s1,0.65,0.69,30,35*,1,0,15
Cc1ccc(S(=O)(=O)N2CCN(CCOc3cccc(C)c3)CC2)cc1,1,0.88,12,-2,·,·,·
S=c1[nH]nc(COc2ccccc2)n1/N=C/C=C/c1ccccc1,0.93,0.99,0,7,1,-4,·
NC(=O)c1c(NC(=O)c2ccc(F)cc2)sc2c1CCC2,0.63,0.89,11,37*,·,·,+
CC(C)c1ccc(NC(=O)c2cccc(Br)c2)cc1,2.4*,1,-1,-145,0.8,18,-13
CCOC(=O)C1Nc2ccc(OC(F)(F)F)cc2C2C=CCC12 (stereo unspecified),0.91,1,-4,9,·,·,·
O=C(CCCN1C(=O)/C(=C\c2ccccc2)SC1=S)Nc1ccc(O)cc1C(=O)O,1,1,0,-4,·,·,·
CN(C)c1ccc(N=Nc2cccc3ccoc23)cc1,0.64,0.72,28,36*,·,·,-35
Cc1ccc(CC(=O)Nc2ncc([N+](=O)[O-])s2)cc1,0.88,0.92,8,12,1.1,-9,·
COC(=O)c1ccccc1-c1c2ccc(=N)cc-2oc2cc(N)ccc12,0.62,1.3,-30,38*,·,·,35
O=C(NNC(=S)NC(=O)c1ccccc1[N+](=O)[O-])c1ccccc1O,2.4*,0.73,27,-135,1.4,-44,27
CCOC(=O)CSc1nc2c(c(=O)[nH]c(=O)n2C)n1CCc1ccccc1,1.1,1.1,-10,-11,0.9,10,·
Cc1cccn2c(=O)c3cc(C(=O)NC4CCCC4)c(=N)n(C4CCCCC4)c3nc12,0.64,1.1,-8,36*,·,·,-122*
O=S(=O)(Nc1cc(Sc2ncn[nH]2)c(O)c2ccccc12)c1ccccc1,1.1,0.93,7,-8,1,2,·
CC(C)COc1ccc(C(=O)OCC(=O)N(C)CC(=O)Nc2ccc(F)cc2)cc1,0.97,1.1,-7,2,·,·,·
COCCNC(=O)C1CC(c2ccc(C(F)(F)F)cc2)=NO1 (stereo unspecified),0.91,0.96,4,9,·,·,·
COCCNC(=O)C(c1cccc(OC)c1)N(Cc1cccs1)C(=O)Cn1nnc2ccccc21 (stereo unspecified),0.92,1,-2,8,0.9,9,·
O=C(Cn1c(COc2ccccc2)nc2ccccc21)Nc1cccc(Cl)c1,0.99,1.1,-6,1,1.2,-19,·
